High-throughput results as filed in PubChem BioAssay.
Shown are actives, neighbours in structure and some others; about 3.9% of the full set was active somewhere.
UPR XBP1 act – activators of adaptive XBP1 UPR arm, primary screen, cell-based, CHO-XBP1 luciferase reporter, luminescence, uHTS; IRE1-XBP1 UPR activation; percent of tunicamycin response, DMSO as zero; activation, % at 20 µM; hit rate 0.33% among 330,000; AID 463104, 2010;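 active means versus positive control, 20 µM dose yields 30% or more activation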;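 further: 100% = tunicamycin at 10 µg/mL and 0% = DMSO only wells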
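Material: CHO cell line with stable XBP1 luciferase reporter; buffer or medium: F12 medium containing 10% fetal bovine serum; compound: single point, 20 µM final compound, 1% DMSO; incubation: 6 h treatment, 37 °C; measured by: glow luminescence from Steady-Glo reagent; evaluation: activation, % of tunicamycin; control set: tunicamycin high, DMSO low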
697 NFkB inh – inhibitors of PMA/ionomycin-induced NF-kB reporter, 697 cells, primary screen, B-cell NF-kB inhibitor project, cell-based, luminescence, uHTS; inhibition, % at 4 µM; hit rate 0.33% among 330,000; AID 435022, 2010; 697 B-cell NF-kB luciferase reporter, 16 h; in the data active means inhibition above about 35%
CHOP inhibitor – inhibitors of CHOP promoter induction, primary screen, cell-based, unfolded protein response, luciferase reporter; CHO-K1 CHOP-promoter luciferase, tunicamycin-induced, 15-18 h; inhibition, % at 10 µM; hit rate 3.8% among 220,000; AID 2732, 2010;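 active means compounds that reduced the stress-induced luciferase reporter signal by more than about 70% of percent inhibition, limit read from the data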;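 further: 0% = tunicamycin plus vehicle and 100% = wells without tunicamycin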
Gli-Sufu block – Gli-Sufu pathway antagonists, primary screen, luciferase luminescence, Sufu-KO-LIGHT cells, uHTS; Sufu-KO-LIGHT fibroblasts, Gli luciferase reporter luminescence; hit rate 0.74% among 340,000; AID 588413, 2011; inhibition, % at 5 µM;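 active means inhibition above about 55%, limit read from the data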;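 further: 0% = DMSO-treated cells and 100% = wells with medium but no cells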
CHOP UPR activ – activators of apoptotic CHOP UPR arm, primary screen, cell-based, CHO-CHOP luciferase reporter, luminescence, uHTS; AID 449763, 2010; activation, % at 10 µM; UPR activation; percent of tunicamycin response over DMSO baseline; hit rate 0.34% among 330,000;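 active means at 10 µM dose, activation of 40% or more, normalized to positive control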;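 further: 100% = tunicamycin at 10 µg/mL and 0% = DMSO alone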
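Material: CHO-CHOP cells, stable luciferase reporter of PERK-eIF2a-CHOP signalling; quantity: 500 reporter cells seeded per well; buffer or medium: F12 medium containing 10% fetal bovine serum; compound: one dose, 10 µM in 0.5% DMSO; incubation: 6 h compound treatment, 37 °C; measured by: Steady-Glo luciferase luminescence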
Jurkat NFkB inh – inhibitors of induced NF-kB luciferase reporter, primary screen, TCR NF-kB activation inhibitor project, cell-based, luminescence, uHTS. Jurkat, PMA/ionomycin-induced NF-kB luciferase reporter. hit rate 0.53% among 330,000. AID 435003, 2010. inhibition, % at 4 µM; in the data active means inhibition above about 50%
Jurkat NFkB conf – PMA/ionomycin-induced NF-kB reporter inhibitors, Jurkat retest, confirmation, T-cell NF-kB inhibitor project, cell-based, luminescence, single concentration; shares compounds with Jurkat NFkB inh; Jurkat NF-kB luciferase, 16 h; inhibition, % at 4 µM; hit rate 27% among 2,700;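 active means inhibition reaching about 45% at 4 µM in either replicate, limit read from the data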;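 further: plate controls were PMA/ionomycin stimulated DMSO wells for no effect and unstimulated DMSO wells for full effect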
An asterisk follows results filed as active; . = not tested or not shown.

SMILES | UPR XBP1 act | 697 NFkB inh | CHOP inhibitor | Gli-Sufu block | CHOP UPR activ | Jurkat NFkB inh | Jurkat NFkB conf
CC(=O)N1CCN(C(=O)c2ccc3c(c2)OCCO3)CC1 | -2 | 16 | . | 1 | 0 | 16 | .
c1ccc(-c2cnc(-c3ccccc3)nn2)cc1 | -4 | -240 | . | -114 | -1 | -178 | -102
COc1ccc(/C=N\NC(=O)c2ccccc2F)cc1COc1ccc(F)cc1F | 15 | -6 | . | 12 | 1 | 61* | 44
COc1cccc(-c2nc(N3CCC(C)CC3)c3ccccc3n2)c1O | 0 | -3 | 59 | -11 | -2 | -8 | .
O=C(NCc1ccccc1)c1cccc(NC(=O)c2ccccc2)c1 | . | . | . | 2 | . | . | .
O=C(COC(=O)c1c(F)cccc1Cl)NCC1CCCCC1 | -1 | 7 | . | -3 | 1 | -14 | .
O=C(c1cc(-c2ccncc2)nc2c(Cl)cccc12)N1CCN(c2ccccc2F)CC1 | 6 | 1 | . | . | 0 | 60* | 36
CCCC1=C(C(=O)OCC)C(/C=C/c2ccccc2)n2ncnc2N1 (configuration not stated) | 4 | -62 | 62 | 2 | 1 | 53* | 1
COc1cc(C(=O)Nc2ccc3c(c2)CCN3C(C)=O)cc(OC)c1OC | 5 | -14 | 9 | . | 1 | 68* | 38
O=C(Sc1cccc2cccnc12)c1ccccc1Br | 0 | -97 | . | . | 62* | 101* | 69*
COc1cc2c(cc1NC(=S)NC(=O)c1c(OC)cccc1OC)oc1ccccc12 | -2 | 18 | -16 | 18 | 0 | -3 | .
NC(=O)CC(NC(=O)Cc1ccc(Br)cc1)c1ccc(NC2CCCC2)c([N+](=O)[O-])c1 (configuration not stated) | 1 | 26 | 84* | 48 | -3 | 51* | 29
Cc1ccc(C(=O)NC2c3ccccc3-c3ccccc32)cc1 | 2 | -24 | 5 | -2 | 3 | 60* | 2
Cc1noc(C)c1COc1ccccc1C(=O)N1CCN(c2cccc(C(F)(F)F)c2)CC1 | -1 | -65 | . | 9 | -2 | 55* | 16
CC1CCC2(CC1)NC(=O)N(NC(=O)c1ccc(OC(C)C)cc1)C2=O (configuration not stated) | 0 | -10 | . | -7 | 1 | -7 | .
O=C(N/N=C\c1c(O)ccc2ccccc12)c1ccc(O)cc1 | 2 | -8 | . | 17 | -4 | 6 | .
CN(C)CCCNC(=O)c1ccccn1 | 1 | 7 | -10 | 12 | -1 | 5 | .
CC(C)Cc1cc(CNC(=O)C2CCC(=O)N(Cc3cccc(C(F)(F)F)c3)C2)on1 (configuration not stated) | -5 | -1 | . | -4 | 2 | 4 | .
CCOC(=O)c1cnc(-n2nc(C)cc2C)nc1NCCO | 0 | -11 | -6 | -24 | -2 | 1 | .
Cc1ccc([N+](=O)[O-])cc1S(=O)(=O)N(C)C | . | . | 2 | . | . | . | .
COc1cccc(N2CCN(C(=O)c3ccc(CS(=O)c4ccccc4C)o3)CC2)c1 (configuration not stated) | 10 | -17 | . | 25 | 0 | 56* | 36*
CCOC(=O)c1[nH]c(C)c(C(=O)Nc2ccccc2F)c1C | -1 | -77 | . | -11 | 2 | 52* | 13
COc1ccc(/C=N/Nc2cc(C)nc3ccc(OC)cc23)c(OC)c1 | 5 | -8 | . | 33 | 21 | 77* | 44
CC(Oc1ccc2c(c1)c1ccnc3c4ccccc4c(=O)n2c13)C(=O)NCCN1CCOCC1 (configuration not stated) | -2 | 5 | . | -8 | 6 | -18 | .
CCN(CC)c1ccc(NC(=O)CSc2nc(C3CC3)nc3ccccc23)cc1C | 0 | -16 | . | -8 | 0 | 59* | 10
SMILES | UPR XBP1 act | 697 NFkB inh | CHOP inhibitor | Gli-Sufu block | CHOP UPR activ | Jurkat NFkB inh | Jurkat NFkB conf
COc1ccc(S(=O)(=O)N2CCN(C(=O)c3cc(C)on3)CC2)cc1 | -3 | -15 | . | 6 | -3 | -6 | .
CC(=O)N1CCc2cc(S(=O)(=O)N3c4ccccc4CC3C)ccc21 (configuration not stated) | 4 | -72 | 47 | 0 | 0 | 53* | 18
Cc1ccc(C(=O)c2cc([N+](=O)[O-])ccc2N2CCOCC2)c(C)c1 | 9 | 22 | -3 | 47 | 0 | 55* | 50*
CCOc1ccccc1NC(=O)CN(c1ccc(OC)cc1)S(=O)(=O)c1c(C)noc1C | 9 | -44 | . | 5 | -1 | 65* | 44
CC(C)Cc1nnc(NC(=O)CCC(=O)Nc2ccccc2)s1 | -1 | 4 | . | -22 | 2 | 5 | .
O=C(/C=C/c1ccccc1)c1ccccc1 | 10 | -2 | -64 | 13 | 4 | -26 | .
Cc1nc(SC(C)C(=O)c2c(N)n(C)c(=O)n(C)c2=O)c2c(C)c(C)sc2n1 (configuration not stated) | 1 | -1 | . | 5 | 2 | 1 | .
Cn1cc(C(=O)N/N=C/c2c(O)ccc3ccccc23)ccc1=O | -4 | 14 | 57 | 43 | -2 | 59* | 76*
CC(C)N(C(=O)[C@H]1CC(CC(=O)NC(C)(C)C)C(=O)N2CCc3c([nH]c4ccccc34)[C@]12C)C(C)C (some centres not stated) | -3 | 1 | . | 4 | 0 | -4 | .
COC(=O)c1[nH]c2c(c1C)C(=O)CC(c1cc(OC)ccc1OC)C2 (configuration not stated) | 1 | -27 | . | 41 | -2 | 61* | 29
O=C1CCN(S(=O)(=O)c2ccccc2)CCN1CCOCc1ccc(C(F)(F)F)cc1 | -2 | 15 | -7 | 9 | 0 | 3 | .
O=C(C#Cc1ccccc1)c1ccco1 | -9 | -62 | . | -7 | -8 | 51* | 18
CCOC(=O)Nc1nc(-c2ccccc2)c(C(=O)c2ccc(Cl)cc2)s1 | 28 | 8 | -20 | -9 | -3 | 54* | 55*
O=C(Nc1ccc(Cl)cc1C(=O)NCc1cccnc1)c1ccc(Cl)cc1Cl | 0 | -23 | -6 | 2 | 0 | 51* | 11
CSCCOC(=O)c1[nH]c2c(c1C)C(=O)CC(c1ccco1)C2 (configuration not stated) | 5 | -3 | . | 35 | 2 | 58* | 2
CC(=O)Nc1ccc(S(=O)(=O)NCCC(=O)OCC(=O)c2cc(C)ccc2C)cc1 | 2 | 9 | . | -7 | 1 | 5 | .
Cc1c(C(=O)N/N=C/c2c(O)ccc3ccccc23)nnn1-c1nonc1N | -1 | 20 | . | 47 | -1 | 55* | 76*
